Results as given in ChEMBL document CHEMBL1123243, “Studies on prodrugs. 5. Synthesis and antimicrobial activity of N-(oxoalkyl)norfloxacin derivatives” (J Med Chem, 1986).

How the values were obtained:
Escherichia coli [1] = assay: Compound was tested for antimicrobial activity in mice infected with Escherichia coli KC-14 after peroral administration; format: functional; settings: po
Procedure, shortened: (§1)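 Male ddy mice (20 ± 2 g), groups of 10, were infected ip with 0.5 mL of bacteria at 10 or 100 times the 50% lethal dose. Compound was suspended in 0.5% sodium carboxymethyl cellulose and given orally 1 h postinfection. Survival was scored after 1 week.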

Staphylococcus aureus = assay: Compound was tested for antimicrobial activity against Staphylococcus aureus FDA207PJC-1; format: functional; parameters: unit: µg/mL
Procedure, shortened: (§2)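 Agar dilution on Mueller-Hinton agar with serial 2-fold dilutions; plate concentrations 0.006 to 100 µg/mL. Inoculum about 10^6 cfu/mL. Plates incubated at 37 °C for 18 h. MIC is the lowest concentration preventing visible growth.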

Proteus vulgaris = assay: Compound was tested for antimicrobial activity against Proteus vulgaris OX-19; format: functional; procedure, shortened: as §2
Serratia marcescens = assay: Compound was tested for antimicrobial activity against Serratia marcescens 16; format: functional; procedure, shortened: as §2
[2] = Lethal dose was measured in rat after iv administration; format: toxicity, organism-based; settings: in vivo
Procedure, shortened: (§3)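 Each compound was suspended in 0.5% cmc and given by the stated route. Deaths were counted within 1 week, and LD50 was calculated by the method of Weil.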

Escherichia coli [3] = assay: Compound was tested for antimicrobial activity against Escherichia coli KC-14; format: functional; procedure, shortened: as §2
Pseudomonas aeruginosa = assay: Compound was tested for antimicrobial activity against Pseudomonas aeruginosa PAO1; format: functional; procedure, shortened: as §2
Klebsiella pneumoniae = assay: Compound was tested for antimicrobial activity against Klebsiella pneumonia IFO3512; format: functional; procedure, shortened: as §2
Mus musculus [4] = assay: Compound was tested for antimicrobial activity in mice infected with Pseudomonas aeruginosa E2,po; format: functional
Procedure, shortened: (§4)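 Male ddy mice (20 ± 2 g, groups of 10) received an intraperitoneal inoculum of 0.5 mL bacterial dilution at 10 or 100 times the 50% lethal dose. Compound was suspended in 0.5% sodium carboxymethyl cellulose and given orally 1 h postinfection.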

Mus musculus [5] = assay: Compound was tested for antimicrobial activity in mice infected with Staphylococcus aureus smith. po; format: functional; procedure, shortened: as §4
Bacillus subtilis = assay: Compound was tested for antimicrobial activity against Bacillus subtilis ATCC 6633; format: functional; procedure, shortened: as §2
Mus musculus [6] = assay: (§5) Serum concentration in mice, after oral administration at a dose of 100 mg/kg p.o. at 2 hr; format: functional, organism-based; parameters: dose 100 mg/kg
Procedure, shortened: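 Compound was suspended in 0.5% sodium carboxymethyl cellulose and given orally to mice at 100 mg/kg, as a dose equivalent to 100 mg/kg NFLX. Mice were killed by bleeding at 0.5, 1.0, 2.0 and 4.0 h. Serum NFLX and parent compound were each measured by HPLC.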

Mus musculus [7] = assay: Serum concentration in mice, after oral administration at a dose of 100 mg/kg p.o. at 1 hr; format: functional, organism-based; parameters: dose 100 mg/kg
Procedure, shortened: (§6)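 Mice were given compound orally as a suspension in 0.5% sodium carboxymethyl cellulose at 100 mg/kg (NFLX-equivalent dose). Animals were killed by bleeding at 0.5, 1.0, 2.0 and 4.0 h. Serum norfloxacin and parent compound were measured by HPLC.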

Mus musculus [8] = assay: Serum concentration in mice, after oral administration at a dose of 100 mg/kg p.o. at 5 hr; format: functional, organism-based; parameters: dose 100 mg/kg
Mus musculus [9] = assay: Serum concentration in mice, after oral administration at a dose of 100 mg/kg p.o. at 0.5 h; format: functional, organism-based; parameters: dose 100 mg/kg; procedure, shortened: as §6
[10] = Lethal dose was measured in rat after oral administration; format: toxicity, organism-based; settings: in vivo; procedure, shortened: as §3
Mus musculus [11] = assay: Serum concentration in mice, after oral administration at a dose of 50 mg/kg p.o. at 2 hr; format: functional, organism-based; parameters: dose 50 mg/kg
Mus musculus [12] = assay: Compound was tested for antimicrobial activity in mice infected with Staphylococcus aureus smith, po; format: functional; procedure, shortened: as §1
Mus musculus [13] = assay: Serum Levels in mice, after oral administration at a dose of 100 mg/kg p.o. at 0.5 h; format: functional, organism-based; parameters: dose 100 mg/kg; procedure, shortened: as §6
Mus musculus [14] = assay: as §5; format: functional, organism-based; parameters: dose 100 mg/kg; procedure, shortened: as §6; remark: listed apart in the source
Mus musculus [15] = assay: Compound was tested for antimicrobial activity in mice infected with Escherichia coli KC-14, po; format: functional; procedure, shortened: as §1
Mus musculus [16] = assay: Serum Levels in mice, after oral administration at a dose of 100 mg/kg p.o. at 5 hr; format: functional, organism-based; parameters: dose 100 mg/kg
Mus musculus [17] = assay: Serum Levels in mice, after oral administration at a dose of 100 mg/kg p.o. at 1 hr; format: functional, organism-based; parameters: dose 100 mg/kg; procedure, shortened: as §6
Mus musculus [18] = assay: Serum Levels in mice, after oral administration at a dose of 100 mg/kg p.o. at 2 hr; format: functional, organism-based; parameters: dose 100 mg/kg; procedure, shortened: as §6
[19] = Compound was evaluated for area under curve doses in […] at 100 mg/kg po; format: functional, organism-based; parameters: dose 100 mg/kg

CCn1cc(C(=O)O)c(=O)c2cc(F)c(N3CCNCC3)cc21 [NORFLOXACIN]
ED50 (Escherichia coli [1]): 4.38 mg/kg
Activity (Staphylococcus aureus): 0.39
Activity (Proteus vulgaris): 0.2
Activity (Serratia marcescens): 0.78
LD50 [2]: 314 mg/kg
Activity (Escherichia coli [3]): 0.39
Activity (Pseudomonas aeruginosa): 0.78
Activity (Klebsiella pneumoniae): 0.2
ED50 (Mus musculus [4]): 59 mg/kg
ED50 (Mus musculus [5]): 36.4 mg/kg
Activity (Bacillus subtilis): 0.39

CCn1cc(C(=O)O)c(=O)c2cc(F)c(N3CCN(CC(=O)c4ccccc4)CC3)cc21
ED50 (Escherichia coli [1]): > 7.5 mg/kg
Activity (Staphylococcus aureus): 0.78
Activity (Proteus vulgaris): 0.39
Activity (Serratia marcescens): 1.56
Activity (Escherichia coli [3]): 0.78
Activity (Pseudomonas aeruginosa): 1.56
Activity (Klebsiella pneumoniae): 0.78
Activity (Bacillus subtilis): 0.78

CCn1cc(C(=O)O)c(=O)c2cc(F)c(N3CCN(CC(=O)C(C)(C)C)CC3)cc21
ED50 (Escherichia coli [1]): 7.13 mg/kg
Activity (Staphylococcus aureus): 0.78
Serum concentration (Mus musculus [6]): 9.4 µg/mL
Activity (Proteus vulgaris): 3.13
Activity (Serratia marcescens): <100
Serum concentration (Mus musculus [7]): 15.4 µg/mL
Activity (Escherichia coli [3]): 12.5
Activity (Pseudomonas aeruginosa): 50
Activity (Klebsiella pneumoniae): 0.78
Serum concentration (Mus musculus [8]): 6.73 µg/mL
Serum concentration (Mus musculus [9]): 19.6 µg/mL
Activity (Bacillus subtilis): 0.78

CCn1cc(C(=O)O)c(=O)c2cc(F)c(N3CCN(C(C)C(C)=O)CC3)cc21 (stereo not given)
ED50 (Escherichia coli [1]): 3.53 mg/kg
Activity (Staphylococcus aureus): 0.78
Activity (Proteus vulgaris): 1.56
Activity (Serratia marcescens): 12.5
Activity (Escherichia coli [3]): 3.13
Activity (Pseudomonas aeruginosa): 12.5
Activity (Klebsiella pneumoniae): 0.78
Activity (Bacillus subtilis): 0.78

CCn1cc(C(=O)O)c(=O)c2cc(F)c(N3CCN(CC(C)=O)CC3)cc21
ED50 (Escherichia coli [1]): 0.95 mg/kg
Activity (Staphylococcus aureus): 0.39
Serum concentration (Mus musculus [6]): 2.69 µg/mL
Activity (Proteus vulgaris): 0.78
Activity (Serratia marcescens): 6.25
Serum concentration (Mus musculus [7]): 7.29 µg/mL
LD50 [2]: 684 mg/kg
Activity (Escherichia coli [3]): 1.56
Activity (Pseudomonas aeruginosa): 6.25
Activity (Klebsiella pneumoniae): 0.2
LD50 [10]: > 4000 mg/kg
Serum concentration (Mus musculus [11]): 8.88 µg/mL
Serum concentration (Mus musculus [8]): 0.46 µg/mL
Serum concentration (Mus musculus [9]): 23.6 µg/mL
ED50 (Mus musculus [12]): 12.6 mg/kg
ED50 (Mus musculus [4]): 18.5 mg/kg
Activity (Bacillus subtilis): 0.39

CCn1cc(C(=O)O)c(=O)c2cc(F)c(N3CCN(C(C)(C)C(C)=O)CC3)cc21
ED50 (Escherichia coli [1]): 6.06 mg/kg
Activity (Staphylococcus aureus): 0.78
Activity (Proteus vulgaris): 1.56
Activity (Serratia marcescens): 6.25
Activity (Escherichia coli [3]): 3.13
Activity (Pseudomonas aeruginosa): 6.25
Activity (Klebsiella pneumoniae): 0.39
Activity (Bacillus subtilis): 0.39

CCn1cc(C(=O)O)c(=O)c2cc(F)c(N3CCN(CC(C)O)CC3)cc21 (stereo not given)
ED50 (Escherichia coli [1]): 3.9 mg/kg
Activity (Staphylococcus aureus): 0.39
Activity (Proteus vulgaris): 0.78
Activity (Serratia marcescens): 3.12
Serum concentration (Mus musculus [7]): 20.2 µg/mL
Activity (Escherichia coli [3]): 0.78
Activity (Pseudomonas aeruginosa): 6.25
Serum level (Mus musculus [13]): 13.6 µg/mL
Activity (Klebsiella pneumoniae): 0.2
Serum concentration (Mus musculus [11]): 4.48 µg/mL
Serum concentration (Mus musculus [14]): 6.93 µg/mL
Serum concentration (Mus musculus [8]): 2.82 µg/mL
ED50 (Mus musculus [15]): 3.5 mg/kg
Serum concentration (Mus musculus [9]): 19.5 µg/mL
Serum level (Mus musculus [16]): 2.21
Serum level (Mus musculus [17]): 27.1
Activity (Bacillus subtilis): 0.78
Serum level (Mus musculus [18]): 11.8 µg/mL

CCn1cc(C(=O)O)c(=O)c2cc(F)c(N3CCN(CCC(C)=O)CC3)cc21
ED50 (Escherichia coli [1]): 2.34 mg/kg
Activity (Staphylococcus aureus): 0.78
Serum concentration (Mus musculus [6]): 2.22 µg/mL
Activity (Proteus vulgaris): 0.2
Activity (Serratia marcescens): 0.78
Serum concentration (Mus musculus [7]): 3.55 µg/mL
Activity (Escherichia coli [3]): 0.78
Activity (Pseudomonas aeruginosa): 0.78
Activity (Klebsiella pneumoniae): 0.2
AUC [19]: 12.9
Serum concentration (Mus musculus [8]): 1.18 µg/mL
Serum concentration (Mus musculus [9]): 7.06 µg/mL
Activity (Bacillus subtilis): 0.39
